Assay results from ChEMBL document CHEMBL2331240, “Focused library development of 2-phenylacrylamides as broad spectrum cytotoxic agents” (2013).
Activity calls are given as the source filed them.

Tests used:
SJ-G2 = test: Cytotoxicity against human SJ-G2 cells assessed as growth inhibition at 25 uM measured after 72 hrs by MTT assay; assay type: functional, cell-based
Procedure, shortened: (§1)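 Log-phase cells were plated in duplicate at 2500–4000 cells/well in DMEM with 10% FBS, glutamine and antibiotics, at 37 °C under 5% CO2. Drug was added 24 h after plating from a 40 mM DMSO stock, to a final 25 μM. After 72 h exposure, MTT was read at 540 nm and % growth inhibition was calculated, with 100% meaning total growth inhibition.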

MIA = test: Cytotoxicity against human MIA cells assessed as growth inhibition at 25 uM measured after 72 hrs by MTT assay; assay type: functional; procedure, shortened: as §1
BE(2)-C = test: Cytotoxicity against human BE(2)-C cells assessed as growth inhibition at 25 uM measured after 72 hrs by MTT assay; assay type: functional; procedure, shortened: as §1
A-431 = test: Cytotoxicity against human A431 cells assessed as growth inhibition at 25 uM measured after 72 hrs by MTT assay; assay type: functional, cell-based; procedure, shortened: as §1
DU-145 = test: Cytotoxicity against human DU145 cells assessed as growth inhibition at 25 uM measured after 72 hrs by MTT assay; assay type: functional, cell-based; procedure, shortened: as §1
A2780 = test: Cytotoxicity against human A2780 cells assessed as growth inhibition at 25 uM measured after 72 hrs by MTT assay; assay type: functional; procedure, shortened: as §1
NCI-H460 = test: Cytotoxicity against human H460 cells assessed as growth inhibition at 25 uM measured after 72 hrs by MTT assay; assay type: functional, cell-based; procedure, shortened: as §1
SW480 = test: Cytotoxicity against human SW480 cells assessed as growth inhibition at 25 uM measured after 72 hrs by MTT assay; assay type: functional; procedure, shortened: as §1
MCF7 = test: Cytotoxicity against human MCF7 cells assessed as growth inhibition at 25 uM measured after 72 hrs by MTT assay; assay type: functional; procedure, shortened: as §1
HT-29 = test: Cytotoxicity against human HT-29 cells assessed as growth inhibition at 25 uM measured after 72 hrs by MTT assay; assay type: functional, cell-based; procedure, shortened: as §1
SMA = test: Cytotoxicity against mouse SMA cells assessed as growth inhibition at 25 uM measured after 72 hrs by MTT assay

Measured: growth inhibition (GI)

Cc1ccc(/C=C(\C#N)C(=O)c2c[nH]c3ccccc23)cc1
inactive: all assays above

N#C/C(=C\c1ccc(O)cc1)C(=O)c1c[nH]c2ccccc12
inactive: all assays above

N#C/C(=C\c1ccc2ccccc2c1)C(=O)c1ccc[nH]1
inactive: all assays above

N#C/C(=C\c1ccc(Cl)cc1)C(=O)c1c[nH]c2ccccc12
inactive: all assays above

COc1ccc(/C=C(\C#N)C(=O)NCc2ccc(OC)cc2)cc1
inactive: all assays above

N#C/C(=C\c1ccc(C(F)(F)F)cc1)C(=O)c1ccc[nH]1
inactive: all assays above

Cc1ccc(/C=C(\C#N)C(=O)c2ccc[nH]2)cc1
inactive: all assays above

N#C/C(=C\c1ccc(Cl)c(Cl)c1)C(=O)c1ccc[nH]1
inactive: all assays above
